Assay results reported in ChEMBL document CHEMBL6083205, “A comprehensive apoptotic assessment of niloticin in cervical cancer cells: a tirucallane-type triterpenoid from Aphanamixis polystachya (Wall.) Parker” (RSC Med Chem, 2024).
pIC50: −log10 of the molar value.

Test system: HeLa
Assay: Antiproliferative activity against human HeLa cells assessed as inhibition of cell growth incubated for 24 hrs by MTT assay
Type: functional, cell-based
Method in brief: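 Cells kept in DMEM with 10% FBS and 1% antibiotic-antimycotic at 37 °C and 5% CO2. Seeded at 8 × 10^3 cells per 100 μL and left 24 h, then exposed 24 h to 5, 10, 20, 50 or 100 μM. MTT at 0.5 mg/mL in HBSS was added for 2–4 h at 37 °C in the dark. Formazan was dissolved in DMSO, A570 was read, and IC50 was derived.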

pIC50: 4.49
SMILES: COc1cccc2c1C(=O)c1c(O)c3c(c(O)c1C2=O)C[C@@](O)(C(=O)CO)C[C@@H]3O[C@H]1C[C@H](N)[C@H](O)[C@H](C)O1 [DOXORUBICIN]
